# Most compounds without a hit are left out; they make up all but 1.9% or so of the library.
# CHRM5 PAM – positive allosteric modulators of human muscarinic M5 receptor | CHO-K1 hM5, Fluo-8 calcium, ACh EC20 PAM; 0% = ACh EC20, 100% = ACh EC100 | P08912 | 360,000 tested, 0.3% active | activation, % at 3 µM;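 active means activation above the run cutoff, the mean activation of all test compounds plus 3 SD, cut at about 18% in these data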
#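 Assay system: CHO-K1 hM5 cells. Also added: acetylcholine at EC20 concentration, added after compound. Dosing: 3 µM, single dose. Times: compound preincubation 140 s before EC20 acetylcholine addition. Signal: Fluo-8 calcium fluorescence. Measure: % activation relative to EC20 and EC100 ACh responses. Repeats: singlicate, one well per test compound.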
# M5 antag – blocks acetylcholine activation of human M5 receptor. CHO-hM5 cells, Fluo-8 calcium fluorescence, ACh EC80. inhibition, % at 3 µM. 360,000 tested, 0.59% active;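 active means inhibition above a per-plate cutoff, the mean of that plate's test compounds plus 3 SD, cut at about 27% in these data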
# CHRM4 antagonist – blocks acetylcholine activation of human M4 receptor | P08173 | CHO-hM4 cells, ACh EC80, Fluo-8 calcium fluorescence | inhibition, % at 3 µM | 360,000 tested, 0.73% active;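 active means inhibition above its plate's cutoff, the mean inhibition of sample wells plus 3 SD, cut at about 27% in these data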
# Target sequence (P08173 whole entry, looked up): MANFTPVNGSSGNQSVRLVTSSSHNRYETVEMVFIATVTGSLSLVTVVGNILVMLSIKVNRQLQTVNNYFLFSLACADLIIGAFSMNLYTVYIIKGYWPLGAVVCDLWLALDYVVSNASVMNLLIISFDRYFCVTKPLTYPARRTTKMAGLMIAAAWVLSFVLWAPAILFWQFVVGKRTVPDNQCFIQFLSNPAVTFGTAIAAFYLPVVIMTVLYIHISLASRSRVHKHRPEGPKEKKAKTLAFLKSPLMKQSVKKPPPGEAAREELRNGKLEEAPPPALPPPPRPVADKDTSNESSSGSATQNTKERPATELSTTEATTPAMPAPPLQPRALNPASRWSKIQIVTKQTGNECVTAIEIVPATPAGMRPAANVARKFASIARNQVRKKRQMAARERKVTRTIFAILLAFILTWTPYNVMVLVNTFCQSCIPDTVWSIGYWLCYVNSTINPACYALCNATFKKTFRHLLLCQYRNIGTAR
# CHRM4 agonist – agonists of human muscarinic M4 receptor (CHRM4); AID 624127; CHO-K1 hM4/Gqi5, Fluo-8 calcium fluorescence; vehicle 0%, full acetylcholine response 100%; activation, % at 3 µM; 360,000 tested, 0.14% active; P08173;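 active means activation above the run mean over all test wells plus 3 SD, cut at about 32% in these data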;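 further: peak over basal fluorescence ratio per well then scaled between controls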
# M4 PAM – positive allosteric modulators of human muscarinic M4 receptor; activation, % at 3 µM; CHO-K1 hM4/Gqi5, Fluo-8 calcium fluorescence, ACh EC20; 0% = ACh EC20, 100% = maximal ACh; AID 624126; 360,000 tested, 0.4% active; P08173;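 active means activation above its plate's cutoff, the mean activation of sample wells plus 3 SD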
# M5 ag – CHRM5 agonism in calcium assay; P08912; CHO-K1 hM5 cells, Fluo-8 calcium fluorescence; 0% DMSO wells, 100% maximal acetylcholine response; activation, % at 3 µM; 360,000 tested, 0.19% active;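 active means activation above the run's mean over test compounds plus 3 SD, cut at about 23% in these data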;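 further: signal is peak over basal fluorescence ratio across the kinetic read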
# Numbers stand for hits; – = inactive.
SMILES,CHRM5 PAM,M5 antag,CHRM4 antagonist,CHRM4 agonist,M4 PAM,M5 ag
COc1ccccc1NC(=O)/C(=C\c1cccnc1)NC(=O)c1ccc(C)cc1,–,–,–,–,–,–
Cc1[nH]c2ccccc2c1C1=CC(=O)C=CC1=O,–,–,45.2,–,–,–
Clc1ccc(-c2nnc(CSc3nnc(-c4cccs4)n3Cc3ccccc3)o2)cc1,–,29,30,–,–,–
O=C1c2cccc3c(O)ccc(c23)C(=O)N1Cc1ccco1,–,–,28,99,–,26
O=C(Nc1cnn(Cc2ccc(Cl)cc2Cl)c1)c1cc(-c2cccs2)on1,–,–,–,–,31,–
COc1ccc(NC(=O)C2(C)CCN2C(=O)CC2CCCC2)cc1OC (stereo unspecified),–,–,–,–,–,–
CCCCN1C(=O)C(=O)N(CC(=O)Nc2ccccc2C(C)=O)C1=O,–,–,–,–,–,–
COc1ccc(C)cc1S(=O)(=O)N1CCCC(C(=O)NC2CC2)C1 (stereo unspecified),–,–,–,–,–,–
Cc1ccc(C)c(N(C(=O)c2csnn2)C(C(=O)NC2CCCCC2)c2ccccn2)c1 (stereo unspecified),–,–,–,–,–,–
C/C(CS(=O)(=O)c1ccc(Cl)c(Cl)c1)=N/NC(N)=S,–,–,–,–,–,–
CCCc1cc(C(=O)NNC(=S)NC2CCCCC2)cs1,–,–,–,–,18.1,–
COc1ccc(Cc2nnc(SCC(=O)Nc3ccc(C)cc3)n(N)c2=O)cc1,–,101,–,–,–,–
O=C(NS(=O)(=O)Nc1ccccn1)c1c[nH]c2ccccc12,–,–,–,–,–,–
CC(Sc1ccc(S(=O)(=O)N2CCOCC2)cc1[N+](=O)[O-])C(=O)O (stereo unspecified),–,–,–,–,22.8,–
Cc1cc2cc3c(cc2nc1SCC(=O)OC(C)C)OCO3,–,–,–,–,24,–
O=C(/C=C\c1cn(-c2ccccc2)nc1-c1ccc2c(c1)OCCO2)N1CCOCC1,–,–,–,–,–,–
Cc1cc2n(n1)C(c1ccco1)Nc1ccccc1-2 (stereo unspecified),–,–,–,–,–,–
COCCCNC(=O)c1ccc2nc(Cc3ccc(OC)cc3)oc2c1,–,–,37,–,–,–
CCOC(=O)c1sc(NC(=O)c2ccc(Cl)s2)cc1C,–,–,–,–,–,–
C[C@@H]1CN([C@H](C)CO)C(=O)c2cc(NC(=O)Nc3ccc(C(F)(F)F)cc3)ccc2O[C@H]1CN(C)S(=O)(=O)c1cccs1,–,–,–,–,–,–
CCOC(=O)c1ccc(NC(=O)c2cccc(S(=O)(=O)N3CCOCC3)c2)cc1,–,–,38,–,–,–
O=S1(=O)CC(N2CCSCC2)CN1Cc1cn(Cc2cccc(C(F)(F)F)c2)nn1 (stereo unspecified),–,–,–,–,–,–
CCCCn1c(N)c(N(CC(C)C)C(=O)CSCC(=O)Nc2ccc(C)cc2)c(=O)[nH]c1=O,–,–,–,–,–,–
CCn1c(COc2ccc(C)cc2)nnc1SCC(=O)C(C)(C)C,–,–,–,–,–,–
Cc1cc(C)c(C)c(S(=O)(=O)N2CCC(C(=O)N3CC(C)CC(C)C3)CC2)c1C (stereo unspecified),–,–,–,–,19.8,–
SMILES,CHRM5 PAM,M5 antag,CHRM4 antagonist,CHRM4 agonist,M4 PAM,M5 ag
CSc1nc(C)c(CCO)c(=O)[nH]1,–,–,–,–,–,–
Clc1ccc2ccc3cccnc3c2n1,–,–,–,–,–,–
CCN1CCCC(OC(=O)C(c2ccccc2)c2ccccc2)C1 (stereo unspecified),–,57,32,–,–,–
CN(C(=O)CSc1nc2ccc(Cl)cc2[nH]1)C1CCS(=O)(=O)C1 (stereo unspecified),22.8,–,–,–,–,–
COc1ccc(CNC(=O)CSc2nn3c(=O)c(C(C)(C)C)nnc3s2)cc1OC,–,–,–,–,–,–
O=C(Nc1ccc(C(F)(F)F)cc1)C1=NN(C2CCS(=O)(=O)C2)C(=O)CC1 (stereo unspecified),–,–,–,–,–,–
Cc1cc(C=C2C(=O)CCCC2=O)c(C)n1-c1ccccc1,–,–,–,–,30,–
C=CCN1CC(=O)N2Cc3[nH]c4ccccc4c3C[C@H]2C1=O,–,–,43,–,–,–
N#Cc1cccc(NC(=O)c2cc(C3CCCCN3S(=O)(=O)c3cccc4cccnc34)on2)c1 (stereo unspecified),–,–,–,–,–,–
Cc1cc(Cl)c(S(=O)(=O)N2CC(C)OC(C)C2)cc1OCC(N)=O (stereo unspecified),–,–,–,–,–,–
CCCOc1ccc(/C=C/C(=O)O)cc1OC,–,–,–,–,19,–
CC(C)(C)C(=O)Nc1ccc(S(=O)(=O)Nc2ccccn2)cc1,–,–,–,–,25,–
CC(NCc1ccc2c(c1)OCO2)C(=O)N1CCc2ccccc21 (stereo unspecified),–,–,–,–,23,–
COC(=O)C1=CN(c2ccc3c(c2)OCO3)C(N)=C(C#N)C1c1ccccc1 (stereo unspecified),–,–,–,–,–,–
Cc1nn(Cc2ccc(Cl)c(Cl)c2)c(C)c1NC(=O)c1cn(-c2ccccc2)nc1-c1ccccc1,25,–,–,–,–,–
CCOc1ccc(NC(=O)COC(=O)CSCC(=O)Nc2ccc(C)cc2C)cc1,–,–,–,–,–,–
CC1(C)O[C@@H]2[C@H](O1)[C@@H](COS(=O)(=O)O)O[C@H]2n1cc(Br)c(=O)[nH]c1=O,–,–,–,–,25.1,–
O=C(COc1ccc(Br)cc1)N1CCOCC1,18.3,–,–,–,–,–
CCOc1ncccc1C(=O)Nc1ccc2c(C)cc(=O)oc2c1,21.9,–,–,–,–,–
COc1ccc(-n2nc3c(c2NC(=O)c2ccc(Br)o2)CS(=O)(=O)C3)cc1,–,–,–,–,24,–
C=CCNC(=S)N/N=C/c1cccc([N+](=O)[O-])c1,–,–,–,–,–,–
COc1ccc(C(C#N)=C2C=CC(=NO)C=C2)cc1,–,–,–,–,–,–
CC(C)=CCC[C@H](C)C[C@@H]1Cc2[nH][nH]c(=O)c2[C@@H](c2ccc(F)cc2)O1,–,–,–,–,–,–
CCN(CC(=O)Nc1ccccc1OC)C(=O)c1ccc(N(C)S(=O)(=O)c2ccc(C)cc2)cc1,–,97.8,–,–,–,–

# Compound activity as filed in PubChem.
